Assay results as given in ChEMBL document CHEMBL1667800, “Synthesis, DNA/RNA affinity and antitumour activity of new aromatic diamidines linked by 3,4-ethylenedioxythiophene” (Eur J Med Chem, 2011).
Activity calls are given as the source filed them. No cut-off for these calls is given here.

How the values were obtained:
HeLa = assay: Cytotoxicity against human HeLa cells after 72 hrs by MTT assay; format: functional
How it was run: (§1)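 Cells were seeded at 2 × 10^4 cells/mL and attached overnight at 37 °C, 5% CO2. They were then exposed for 72 h to compounds from aqueous stocks (working solutions 10^-3–10^-6 mol dm^-3). MTT was added for 4 h at 37 °C, formazan dissolved in DMSO, and absorbance read at 570 nm. GI50 is the mean ± SD of three independent experiments run in triplicate.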

Nucleic Acid [1] = assay: Binding affinity to polu A-poly U assessed as melting temperature at compound over DNA molar ratio of 0.3 at pH 7 by thermal denaturation assay; format: nucleic-acid assay
How it was run: (§2)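 Thermal melting of ds-polynucleotide (ct-DNA or poly A-poly U) alone and with compound at the given r, Na-cacodylate pH 7.0, I = 0.05 mol dm^-3. Absorbance at 260 nm was followed versus temperature, with compound absorbance subtracted and the curve normalized. Tm was taken from the first-derivative maximum or by tangent. ΔTm = Tm(complex) − Tm(free nucleic acid).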

MIA PaCa-2 = assay: Cytotoxicity against human MIAPaCa2 cells after 72 hrs by MTT assay; format: functional; conditions: MIA PaCa-2, 72 h; how it was run: as §1
AGS = assay: Cytotoxicity against human AGS cells after 72 hrs by MTT assay; format: functional; how it was run: as §1
MCF7 = assay: Cytotoxicity against human MCF7 cells after 72 hrs by MTT assay; format: functional; conditions: MCF7, 72 h; how it was run: as §1
[2] = Cytotoxicity against MDCK cells after 72 hrs by MTT assay; format: cell-based, Canis lupus familiaris; conditions: dog; how it was run: as §1
Caco-2 = assay: Cytotoxicity against human Caco2 cells after 72 hrs by MTT assay; format: functional; conditions: Caco-2, 72 h; how it was run: as §1
Calf thymus DNA [3] = assay: Binding affinity to calf thymus DNA assessed as melting temperature at compound over DNA molar ratio of 0.3 at pH 7 by thermal denaturation assay; format: nucleic-acid assay; conditions: Bos taurus; how it was run: as §2
NCI-H358 = assay: Cytotoxicity against human NCI-H358 cells after 72 hrs by MTT assay; format: functional; conditions: NCI-H358, 72 h; how it was run: as §1
HEp-2 = assay: Cytotoxicity against human Hep2 cells after 72 hrs by MTT assay; format: functional; conditions: HEp-2, 72 h; how it was run: as §1
Calf thymus DNA [4] = assay: Binding affinity to calf thymus DNA assessed as melting temperature at compound over DNA molar ratio of 0.2 at pH 7 by thermal denaturation assay; format: nucleic-acid assay; conditions: Bos taurus; how it was run: as §2
Calf thymus DNA [5] = assay: Binding affinity to calf thymus DNA minor groove assessed as DNA CD band at compound over DNA molar ratio of < 0.2 by circular dichroism titration; format: nucleic-acid assay; conditions: Bos taurus
How it was run: (§3)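 CD titration of polynucleotide (2.0 × 10^-5 mol dm^-3, as phosphate) with added compound over a range of r = [compound]/[polynucleotide]. Na-cacodylate buffer, pH 7.0, I = 0.05 mol dm^-3, 1 cm quartz cuvette. ct-DNA was sonicated and filtered before use. Changes in the polynucleotide CD band and induced CD bands were followed.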

Calf thymus DNA [6] = assay: Binding affinity to calf thymus DNA assessed as batochromic effect at compound over DNA molar ratio of 0.2 by fluorimetric titration; format: nucleic-acid assay; conditions: Bos taurus
How it was run: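 Fluorimetric titration of compound (about 1.0 × 10^-6 mol dm^-3) with ct-DNA. Excitation above 360 nm to avoid inner-filter effects. Na-cacodylate buffer, pH 7.0, I = 0.05 mol dm^-3. Emission at the maximum was plotted against c(ct-DNA). Ks and n were obtained by non-linear Scatchard fitting.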

Calf thymus DNA [7] = assay: Binding affinity to calf thymus DNA assessed as hyperchromic effect at compound over DNA molar ratio of 0.2 by UV-Vis spectra; format: nucleic-acid assay; conditions: Bos taurus; in the assay text read “hypochromic effect” for “hyperchromic effect”
How it was run: (§4)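 UV-Vis titration of compound (c = 1.97 × 10^-5 mol dm^-3 in the shown example) with ct-DNA. Na-cacodylate buffer, pH 7.0, I = 0.05 mol dm^-3, 1 cm quartz cuvette. Absorbance at the maximum was tracked against c(ct-DNA). Ks and n were obtained by non-linear least-squares Scatchard fitting.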

Calf thymus DNA [8] = assay: Binding affinity to calf thymus DNA assessed as DNA CD band at compound over DNA molar ratio of > 0.3 by circular dichroism titration; format: nucleic-acid assay; conditions: Bos taurus; how it was run: as §3
Calf thymus DNA [9] = assay: Binding affinity to calf thymus DNA assessed as melting temperature at compound over DNA molar ratio of 0.1 at pH 7 by thermal denaturation assay; format: nucleic-acid assay; conditions: Bos taurus; how it was run: as §2
Calf thymus DNA [10] = assay: Binding affinity to calf thymus DNA assessed as batochromic effect at compound over DNA molar ratio of 0.2 by UV-Vis spectra; format: nucleic-acid assay; conditions: Bos taurus; how it was run: as §4
Nucleic Acid [11] = assay: Binding affinity to ds-RNA assessed as RNA CD band at compound over RNA molar ratio of < 0.2 by circular dichroism titration; format: nucleic-acid assay; how it was run: as §3
Calf thymus DNA [12] = assay: Binding affinity to calf thymus DNA assessed as hyperchromic effect at compound over DNA molar ratio of 0.5 by UV-Vis spectra; format: nucleic-acid assay; conditions: Bos taurus; in the assay text read “hypochromic effect” for “hyperchromic effect”; how it was run: as §4
Calf thymus DNA [13] = assay: Binding affinity to calf thymus DNA assessed as hyperchromic effect at compound over DNA molar ratio of 0.4 by UV-Vis spectra; format: nucleic-acid assay; conditions: Bos taurus; in the assay text read “hypochromic effect” for “hyperchromic effect”; how it was run: as §4
Nucleic Acid [14] = assay: Binding affinity to ds-RNA assessed as RNA CD band at compound over RNA molar ratio of > 0.2 by circular dichroism titration; format: nucleic-acid assay; how it was run: as §3

| Structure (SMILES) | GI50 (HeLa) | ΔTm (Nucleic Acid [1]) | GI50 (MIA PaCa-2) | GI50 (AGS) | GI50 (MCF7) | GI50 at 72 h [2] | GI50 (Caco-2) | ΔTm (Calf thymus DNA [3]) | GI50 (NCI-H358) | GI50 (HEp-2) | ΔTm (Calf thymus DNA [4]) | Activity (Calf thymus DNA [5]) | Activity (Calf thymus DNA [6]) | Activity (Calf thymus DNA [8]) | ΔTm (Calf thymus DNA [9]) | Activity (Calf thymus DNA [10]) | Activity (Nucleic Acid [11]) | further results |
| --- | --- | --- | --- | --- | --- | --- | --- | --- | --- | --- | --- | --- | --- | --- | --- | --- | --- | --- |
| N=C(Nc1ccccc1)c1sc(C(=N)Nc2ccccc2)c2c1OCCO2 | 138 µM | 0 °C | 128 µM | 114 µM | 129 µM | 79.5 µM | 134 µM | 0 °C | 112 µM | 100 µM | – | – | – | – | – | – | – | – |
| c1cc(-c2sc(-c3ccc(C4=NCCCN4)cc3)c3c2OCCO3)ccc1C1=NCCCN1 | 97.5 µM | 8.2 °C | 64.7 µM | 81.7 µM | 8.4 µM | 82 µM | 101 µM | > 16 °C | 98.7 µM | 97.7 µM | > 16 °C | Active | Active | Active | 11.8 °C | Active | inactive | Activity (Calf thymus DNA [7]): Active |
| N=C(N)c1ccc(-c2sc(-c3ccc(C(=N)N)cc3)c3c2OCCO3)cc1 | 32.3 µM | 12.6 °C | 9.3 µM | 116 µM | 25 µM | 7.1 µM | 13 µM | > 16 °C | 33 µM | 9.3 µM | > 16 °C | Active | Active | Active | 12.2 °C | Active | inactive | Activity (Calf thymus DNA [12]): Active |
| CC(C)NC(=N)c1ccc(-c2sc(-c3ccc(C(=N)NC(C)C)cc3)c3c2OCCO3)cc1 | 72.3 µM | 5.8 °C | 13 µM | 72.3 µM | 67.5 µM | 65.3 µM | 76.5 µM | 12.3 °C | 113 µM | 9 µM | 11.1 °C | Active | Active | Active | 8.4 °C | Active | inactive | Activity (Calf thymus DNA [13]): Active; Activity (Nucleic Acid [14]): Active |
